# Data published in ChEMBL document CHEMBL4266025, “Stereoselective Synthesis of the Isomers of Notoincisol A: Assigment of the Absolute Configuration of this Natural Product and Biological Evaluation” (J Nat Prod, 2018).
# Active and inactive are the calls of the source. No cut-off for these calls is given here.
# Columns and labels:
# [1] = molecular target: T1, Peroxisome proliferator-activated receptor gamma (Homo sapiens) (UniProt P37231); experiment: Transactivation of human full length PPARgamma expressed in HEK293 cells up to 3 uM after 18 hrs by luciferase reporter gene based luminescence assay; type: cell-based
# T1 sequence (whole entry): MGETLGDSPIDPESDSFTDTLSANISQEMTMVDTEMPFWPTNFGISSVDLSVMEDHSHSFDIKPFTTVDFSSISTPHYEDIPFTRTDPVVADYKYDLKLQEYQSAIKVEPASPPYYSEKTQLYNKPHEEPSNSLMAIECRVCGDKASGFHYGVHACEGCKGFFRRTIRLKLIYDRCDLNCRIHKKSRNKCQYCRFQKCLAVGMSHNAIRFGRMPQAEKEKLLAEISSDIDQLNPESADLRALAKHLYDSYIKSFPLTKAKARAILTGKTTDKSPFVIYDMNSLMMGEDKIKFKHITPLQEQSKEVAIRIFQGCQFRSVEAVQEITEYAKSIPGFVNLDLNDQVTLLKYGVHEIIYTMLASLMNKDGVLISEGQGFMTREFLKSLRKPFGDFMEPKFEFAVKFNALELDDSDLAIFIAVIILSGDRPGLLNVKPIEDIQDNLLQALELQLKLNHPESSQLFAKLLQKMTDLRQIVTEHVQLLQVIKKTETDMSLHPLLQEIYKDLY
# In short: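 HEK293 cells transfected for 6 h with full-length human PPARγ, a PPRE-firefly luciferase reporter and pEGFP-N1 (internal control). Cells reseeded in serum-free DMEM, dosed at 0.1–30 μM in DMSO and incubated 18 h. Luciferase/EGFP ratio expressed as fold induction over 0.1% DMSO; pioglitazone 5 μM as positive control. EC50 from a variable-slope sigmoidal fit.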
# [2] = molecular target: GABA-A receptor; alpha-1/beta-2/gamma-2 (Homo sapiens) (UniProt P14867+P47870+P18507); experiment: Positive allosteric modulation of GABAA receptor alpha1beta2gamma2 (unknown origin) expressed in Xenopus laevis oocytes assessed as GABA-stimulated current amplitude at 1 to 10 uM incubated for 120 secs by electrophysiological method relative to control; type: cell-based
# In short: (§1)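 Two-electrode voltage clamp on Xenopus oocytes injected with subunit mRNA mixtures (α1β3 or α1β2γ2). Compounds at 1 and 10 μM, diluted into measurement buffer, co-applied with GABA at EC3-5, EC20, EC50 and EC80. Result taken as enhancement of the GABA-elicited current.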
# Oocyte = experiment: Induction of current amplitude in Xenopus laevis oocytes after […] by electrophysiological method; type: functional, cell-based
# [3] = molecular target: GABA-A receptor alpha-1/beta-3 (Homo sapiens) (UniProt P14867+P28472); experiment: Positive allosteric modulation of GABAA receptor alpha1beta3 (unknown origin) expressed in Xenopus laevis oocytes assessed as GABA-stimulated current amplitude at 1 to 10 uM up to 120 secs by electrophysiological method; type: cell-based; in short: as §1
# HEK293 = experiment: Cytotoxicity against HEK293 cells assessed as decrease in cell viability at 10 uM after 24 hrs by resazurin based assay; conditions: human, hek293, 24 h
# In short: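 HEK293 cells seeded at 4 × 10^4 cells/well, grown overnight, then exposed to compound at 0.3, 1, 3, 10 and 30 μM for 24 h. Resazurin (10 μg/mL in PBS) added for 4 h at 37 °C. Resorufin fluorescence read at 535 nm excitation/590 nm emission as the viability measure.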
SMILES,Activity [1],fold change (FC) [2],Activity (Oocyte),Activity [3],Activity (HEK293)
C=C[C@H](O)C#CC#C[C@@H](/C=C\CCCCCCC)OC(=O)/C=C/c1ccc(O)c(OC)c1,inactive,4,Active,Active,
C=C[C@@H](O)C#CC#C[C@H](/C=C\CCCCCCC)OC(=O)/C=C/c1ccc(O)c(OC)c1,,4,Active,Active,
C=CC(O)C#CC#CC(/C=C\CCCCCCC)OC(=O)/C=C/c1ccc(O)c(OC)c1 (stereo not drawn),inactive,,,,Toxic
C=C[C@H](O)C#CC#C[C@@H](O)/C=C\CCCCCCC,inactive,,,,Toxic
CCC[C@@H](O)CC/C=C/C=C/C#CC#CCCCO [DIHYDROOENANTHOTOXIN],inactive,,,,Toxic
C=C[C@H](O)C#CC#C[C@H](/C=C\CCCCCCC)OC(=O)/C=C/c1ccc(O)c(OC)c1,inactive,4,Active,Active,
CCC[C@@H](O)/C=C/C=C/C=C/C#CC#CCCCO [CICUTOXIN],inactive,,,,Toxic
C=C[C@@H](O)C#CC#C[C@@H](/C=C\CCCCCCC)OC(=O)/C=C/c1ccc(O)c(OC)c1,inactive,4,Active,Active,
